# Data as given in ChEMBL document CHEMBL1137269, “Identification of substituted 4-aminopiperidines and 3-aminopyrrolidines as potent MCH-R1 antagonists for the treatment of obesity” (Bioorg Med Chem Lett, 2006).
# How the values were obtained:
# [1] = biological target: T1, Melanin-concentrating hormone receptor 1 (Homo sapiens, UniProt Q99705); assay: Binding activity against human MCH-R1
# Outline: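 Whole-cell competition binding in HEK-293 cells overexpressing MCH-R1 (SLC-1). Cells were incubated with varying compound concentrations plus 25 nM europium-labelled MCH, then washed free of unbound label, and residual bound europium-MCH was quantified. Non-specific binding was defined with unlabelled MCH. Values are means of at least two experiments unless indicated otherwise.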
# [2] = biological target: T1, Melanin-concentrating hormone receptor 1; assay: Inhibition of MCH-mediated calcium release by CHO cells expressing human MCH-R1; type: functional, cell-based
# T1 sequence (Q99705 whole entry): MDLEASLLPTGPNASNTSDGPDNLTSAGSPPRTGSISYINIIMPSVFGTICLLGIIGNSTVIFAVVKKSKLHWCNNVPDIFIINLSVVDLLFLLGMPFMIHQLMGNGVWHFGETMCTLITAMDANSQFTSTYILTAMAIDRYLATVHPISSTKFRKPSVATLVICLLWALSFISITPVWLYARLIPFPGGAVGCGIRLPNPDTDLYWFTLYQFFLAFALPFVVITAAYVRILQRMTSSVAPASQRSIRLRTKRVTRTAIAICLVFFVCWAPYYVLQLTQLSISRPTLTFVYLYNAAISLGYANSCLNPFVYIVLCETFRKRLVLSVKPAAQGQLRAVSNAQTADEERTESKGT
Structure (SMILES),Ki [1] [µM],IC50 [2] [µM]
COc1cc(OC)cc(C(=O)NC2CCN(C/C=C/c3ccccc3)CC2)c1,0.012,–
COc1cc(OC)cc(C(=O)NC2CCN(CC3CCc4ccccc4C3)CC2)c1 (centres undefined),0.136,–
COc1cc(OC)cc(C(=O)NC2CCN(Cc3ccc4ccccc4n3)CC2)c1,0.625,–
COc1cc(C(=O)NC2CCN(Cc3ccc4ccccc4c3)CC2)cc(OC)c1OC,0.286,–
COc1cc(OC)cc(C(=O)NC2CCN(Cc3ccccc3)CC2)c1,0.302,–
COc1cc(OC)cc(C(=O)NC2CCN(C(C)c3ccc4ccccc4c3)CC2)c1 (centres undefined),0.025,–
COc1cc(OC)cc(C(=O)N(C)C2CCN(Cc3ccc4ccccc4c3)CC2)c1,0.169,–
COc1cc(OC)cc(C(=O)N[C@@H]2CCN(C(C)c3ccc4ccccc4c3)C2)c1 (some centres undefined),0.012,–
O=C(NC1CCN(Cc2ccc3ccccc3c2)CC1)c1ccccc1,0.347,0.948
COc1cc(C(=O)NC2CCN(Cc3ccc4ccccc4c3)CC2)ccc1F,0.013,–
O=C(NCc1ccc(F)c(F)c1)[C@H]1[C@@H]2CN(Cc3ccc4ccccc4c3)C[C@@H]21,0.04,–
COc1cc(OC)cc(C(=O)NCCCNCc2ccc3ccccc3c2)c1,> 100,–
O=C(NCc1ccc(F)c(F)c1)[C@@H]1[C@@H]2CN(Cc3ccc4ccccc4c3)C[C@@H]21,> 100,–
O=C(NC1CCN(Cc2ccc3ccccc3c2)CC1)c1cc(F)c(F)c(F)c1,0.009,–
CN(C)c1cccc(C(=O)NC2CCN(Cc3ccc4ccccc4c3)CC2)c1,0.125,–
COc1cc(OC)cc(C(=O)N[C@@H]2CCN(Cc3ccc4ccccc4c3)C[C@@H]2C)c1,0.17,–
O=C(NC1CCN(Cc2ccc3ccccc3c2)CC1)c1cccc(O)c1,0.57,–
COc1cccc(C(=O)NC2CCN(Cc3ccc4ccccc4c3)CC2)c1,0.029,–

# Further lines, results first:
Ki [1] [µM],IC50 [2] [µM],Structure (SMILES)
> 100,–,COc1cc(OC)cc(C(=O)NC2CCN(CCCc3ccccc3)CC2)c1
0.125,0.109,O=C(NC1CCN(Cc2ccc3cc(F)ccc3c2)CC1)c1ccccc1
0.032,–,COc1cc(OC)cc(C(=O)NC2CCN(Cc3ccc4cc(F)ccc4c3)CC2)c1
0.062,–,COc1cc(C(=O)N[C@@H]2CCN(Cc3ccc4ccccc4c3)C2)ccc1F
0.056,–,CCOc1cc(OCC)cc(C(=O)NC2CCN(Cc3ccc4ccccc4c3)CC2)c1
1,–,COc1ccc(C(=O)NC2CCN(Cc3ccc4ccccc4c3)CC2)cc1OC
0.017,0.042,COc1cc(OC)cc(C(=O)N[C@@H]2CCN(C/C=C/c3ccccc3)C2)c1
0.027,0.062,COc1cc(OC)cc(C(=O)NC2CCN(Cc3ccc4ccccc4c3)CC2)c1
0.065,–,O=C(NC1CCN(Cc2ccc3ccccc3c2)CC1)c1cc(F)cc(F)c1
0.067,–,COc1cccc(C(=O)N[C@@H]2CCN(Cc3ccc4ccccc4c3)C2)c1
0.018,0.052,O=C(NC1CCN(Cc2ccc3ccccc3c2)CC1)c1ccc(F)c(F)c1
0.007,0.018,COc1cc(OC)cc(C(=O)N[C@@H]2CCN(Cc3ccc4ccccc4c3)C2)c1
0.133,–,COc1cc(OC)cc(C(=O)N[C@@H]2CCN(Cc3ccc4ccccc4c3)C[C@H]2C)c1
0.086,–,COc1cc(OC)cc(C(=O)NC2(C)CCN(Cc3ccc4ccccc4c3)CC2)c1
0.232,–,O=C(NC1CCN(Cc2ccc3ccccc3c2)CC1)c1ccc(Cl)cc1
> 100,–,COc1cc(OC)cc(C(=O)NC2CCCN(Cc3ccc4ccccc4c3)C2)c1 (centres undefined)
0.505,–,COc1cc(OC)cc(C(=O)NC2CCN(CC[C@H](O)c3ccccc3)CC2)c1
0.484,–,COc1cc(OC)cc(C(=O)N[C@H]2CCN(Cc3ccc4ccccc4c3)C2)c1
0.205,–,COc1cc(OC)cc(C(=O)NC2CCN(Cc3ccc(Cl)c(Cl)c3)CC2)c1
0.142,–,COc1cc(OC)cc(C(=O)NC2CCN(Cc3cc4ccccc4n3C)CC2)c1
> 100,–,COc1cc(OC)cc(C(=O)NC2CC(C)(C)N(Cc3ccc4ccccc4c3)C(C)(C)C2)c1
8.07,–,COc1cc(OC)cc(C(=O)N[C@@H]2CCN(Cc3ccccc3)C2)c1
0.099,–,COc1cc(OC)cc(C(=O)NC2CCN(Cc3ccc4cc(OC)ccc4c3)CC2)c1
0.036,–,O=C(NC1CCN(Cc2ccc3ccccc3c2)CC1)c1ccc(F)cc1
0.023,–,COc1cc(OC)cc(C(=O)N[C@@H]2CCN(C(C)/C=C/c3ccccc3)C2)c1 (some centres undefined)
